pIC50, pKd: −log10 of the molar value.

Experiment [1] concerns the target T1, CREB-binding protein (Homo sapiens, UniProt Q92793). Nature of the experiment: Residual binding of human CBP expressed in Escherichia coli to histone H4 tetraacetylated peptide at 0.5 mM by Alphascreen assay relative to control.
Target sequence in this assay (Q92793 2-2442 limits assumed): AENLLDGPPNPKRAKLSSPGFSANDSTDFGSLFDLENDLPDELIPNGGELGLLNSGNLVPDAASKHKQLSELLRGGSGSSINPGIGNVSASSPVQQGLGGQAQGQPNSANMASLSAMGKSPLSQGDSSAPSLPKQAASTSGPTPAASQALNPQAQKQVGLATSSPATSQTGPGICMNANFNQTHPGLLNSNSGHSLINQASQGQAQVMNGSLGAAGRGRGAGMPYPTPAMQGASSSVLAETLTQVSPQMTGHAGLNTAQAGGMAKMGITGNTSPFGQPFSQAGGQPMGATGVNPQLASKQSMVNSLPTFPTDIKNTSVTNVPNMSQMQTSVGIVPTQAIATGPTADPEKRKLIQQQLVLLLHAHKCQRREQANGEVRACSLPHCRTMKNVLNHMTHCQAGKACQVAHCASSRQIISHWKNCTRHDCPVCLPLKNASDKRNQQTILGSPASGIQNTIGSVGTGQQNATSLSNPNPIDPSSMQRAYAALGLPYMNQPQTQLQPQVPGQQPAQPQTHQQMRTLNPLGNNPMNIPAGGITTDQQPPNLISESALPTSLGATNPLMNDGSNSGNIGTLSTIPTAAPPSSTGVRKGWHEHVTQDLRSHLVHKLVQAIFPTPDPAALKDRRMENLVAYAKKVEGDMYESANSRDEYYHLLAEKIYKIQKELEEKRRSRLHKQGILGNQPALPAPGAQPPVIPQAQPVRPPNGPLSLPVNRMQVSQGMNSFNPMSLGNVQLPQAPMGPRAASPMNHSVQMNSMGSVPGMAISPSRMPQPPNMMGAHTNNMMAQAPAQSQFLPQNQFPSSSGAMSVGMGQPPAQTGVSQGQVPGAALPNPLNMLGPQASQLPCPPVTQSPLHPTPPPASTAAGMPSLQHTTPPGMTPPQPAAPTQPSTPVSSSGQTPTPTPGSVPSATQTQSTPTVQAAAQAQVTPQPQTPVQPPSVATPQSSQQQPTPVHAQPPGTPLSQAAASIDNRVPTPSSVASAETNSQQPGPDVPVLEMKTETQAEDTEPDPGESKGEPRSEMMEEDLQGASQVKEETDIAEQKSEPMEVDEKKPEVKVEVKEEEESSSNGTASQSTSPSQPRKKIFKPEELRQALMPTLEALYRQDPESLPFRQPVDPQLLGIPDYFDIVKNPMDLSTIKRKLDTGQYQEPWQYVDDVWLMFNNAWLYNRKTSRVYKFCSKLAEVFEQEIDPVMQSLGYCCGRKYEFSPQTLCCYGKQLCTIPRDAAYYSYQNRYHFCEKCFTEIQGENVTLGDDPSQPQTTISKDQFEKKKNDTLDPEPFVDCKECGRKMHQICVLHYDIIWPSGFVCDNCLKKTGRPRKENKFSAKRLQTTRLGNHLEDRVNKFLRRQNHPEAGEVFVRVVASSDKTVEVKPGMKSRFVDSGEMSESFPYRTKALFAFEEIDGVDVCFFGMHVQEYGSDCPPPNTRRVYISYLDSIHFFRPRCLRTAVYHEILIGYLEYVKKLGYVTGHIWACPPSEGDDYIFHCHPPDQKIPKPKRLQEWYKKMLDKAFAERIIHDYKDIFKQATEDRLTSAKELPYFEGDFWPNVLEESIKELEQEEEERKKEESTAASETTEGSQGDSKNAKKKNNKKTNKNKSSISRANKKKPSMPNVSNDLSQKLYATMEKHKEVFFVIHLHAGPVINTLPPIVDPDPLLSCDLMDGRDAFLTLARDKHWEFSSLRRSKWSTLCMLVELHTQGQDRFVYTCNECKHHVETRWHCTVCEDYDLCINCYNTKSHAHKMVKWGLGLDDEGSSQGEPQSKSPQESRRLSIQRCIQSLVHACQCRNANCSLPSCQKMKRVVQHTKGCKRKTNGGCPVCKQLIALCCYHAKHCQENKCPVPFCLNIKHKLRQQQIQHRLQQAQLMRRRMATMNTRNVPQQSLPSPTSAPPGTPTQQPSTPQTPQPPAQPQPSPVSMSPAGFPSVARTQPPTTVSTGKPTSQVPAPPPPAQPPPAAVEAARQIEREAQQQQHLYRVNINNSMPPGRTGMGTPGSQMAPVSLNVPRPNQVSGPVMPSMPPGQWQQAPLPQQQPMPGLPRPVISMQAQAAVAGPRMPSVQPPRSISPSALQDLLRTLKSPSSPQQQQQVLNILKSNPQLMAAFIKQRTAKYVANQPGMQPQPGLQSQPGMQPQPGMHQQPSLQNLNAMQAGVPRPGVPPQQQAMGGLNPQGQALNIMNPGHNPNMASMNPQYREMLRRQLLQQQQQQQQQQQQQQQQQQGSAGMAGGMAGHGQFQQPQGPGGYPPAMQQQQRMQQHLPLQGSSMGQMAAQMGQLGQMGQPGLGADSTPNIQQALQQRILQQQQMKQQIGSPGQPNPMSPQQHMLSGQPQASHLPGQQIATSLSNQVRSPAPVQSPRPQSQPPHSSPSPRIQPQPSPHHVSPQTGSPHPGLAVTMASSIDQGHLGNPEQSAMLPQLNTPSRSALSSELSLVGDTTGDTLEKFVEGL
The target in experiment [2] is Histone acetyltransferase p300 (Homo sapiens) (UniProt Q09472). Nature of the experiment: Binding affinity to EP300 (unknown origin) assessed as change in melting temperature at 1 mM by differential scanning fluorimetric method. Summed up: (§1)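 Differential scanning fluorimetry with bromodomain at 2 μM and ligand at 1 mM. The reported shift in melting temperature is the median of at least nine measurements for each ligand/bromodomain pair.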
Sequence of Histone acetyltransferase p300 (Homo sapiens) (Q09472 whole entry): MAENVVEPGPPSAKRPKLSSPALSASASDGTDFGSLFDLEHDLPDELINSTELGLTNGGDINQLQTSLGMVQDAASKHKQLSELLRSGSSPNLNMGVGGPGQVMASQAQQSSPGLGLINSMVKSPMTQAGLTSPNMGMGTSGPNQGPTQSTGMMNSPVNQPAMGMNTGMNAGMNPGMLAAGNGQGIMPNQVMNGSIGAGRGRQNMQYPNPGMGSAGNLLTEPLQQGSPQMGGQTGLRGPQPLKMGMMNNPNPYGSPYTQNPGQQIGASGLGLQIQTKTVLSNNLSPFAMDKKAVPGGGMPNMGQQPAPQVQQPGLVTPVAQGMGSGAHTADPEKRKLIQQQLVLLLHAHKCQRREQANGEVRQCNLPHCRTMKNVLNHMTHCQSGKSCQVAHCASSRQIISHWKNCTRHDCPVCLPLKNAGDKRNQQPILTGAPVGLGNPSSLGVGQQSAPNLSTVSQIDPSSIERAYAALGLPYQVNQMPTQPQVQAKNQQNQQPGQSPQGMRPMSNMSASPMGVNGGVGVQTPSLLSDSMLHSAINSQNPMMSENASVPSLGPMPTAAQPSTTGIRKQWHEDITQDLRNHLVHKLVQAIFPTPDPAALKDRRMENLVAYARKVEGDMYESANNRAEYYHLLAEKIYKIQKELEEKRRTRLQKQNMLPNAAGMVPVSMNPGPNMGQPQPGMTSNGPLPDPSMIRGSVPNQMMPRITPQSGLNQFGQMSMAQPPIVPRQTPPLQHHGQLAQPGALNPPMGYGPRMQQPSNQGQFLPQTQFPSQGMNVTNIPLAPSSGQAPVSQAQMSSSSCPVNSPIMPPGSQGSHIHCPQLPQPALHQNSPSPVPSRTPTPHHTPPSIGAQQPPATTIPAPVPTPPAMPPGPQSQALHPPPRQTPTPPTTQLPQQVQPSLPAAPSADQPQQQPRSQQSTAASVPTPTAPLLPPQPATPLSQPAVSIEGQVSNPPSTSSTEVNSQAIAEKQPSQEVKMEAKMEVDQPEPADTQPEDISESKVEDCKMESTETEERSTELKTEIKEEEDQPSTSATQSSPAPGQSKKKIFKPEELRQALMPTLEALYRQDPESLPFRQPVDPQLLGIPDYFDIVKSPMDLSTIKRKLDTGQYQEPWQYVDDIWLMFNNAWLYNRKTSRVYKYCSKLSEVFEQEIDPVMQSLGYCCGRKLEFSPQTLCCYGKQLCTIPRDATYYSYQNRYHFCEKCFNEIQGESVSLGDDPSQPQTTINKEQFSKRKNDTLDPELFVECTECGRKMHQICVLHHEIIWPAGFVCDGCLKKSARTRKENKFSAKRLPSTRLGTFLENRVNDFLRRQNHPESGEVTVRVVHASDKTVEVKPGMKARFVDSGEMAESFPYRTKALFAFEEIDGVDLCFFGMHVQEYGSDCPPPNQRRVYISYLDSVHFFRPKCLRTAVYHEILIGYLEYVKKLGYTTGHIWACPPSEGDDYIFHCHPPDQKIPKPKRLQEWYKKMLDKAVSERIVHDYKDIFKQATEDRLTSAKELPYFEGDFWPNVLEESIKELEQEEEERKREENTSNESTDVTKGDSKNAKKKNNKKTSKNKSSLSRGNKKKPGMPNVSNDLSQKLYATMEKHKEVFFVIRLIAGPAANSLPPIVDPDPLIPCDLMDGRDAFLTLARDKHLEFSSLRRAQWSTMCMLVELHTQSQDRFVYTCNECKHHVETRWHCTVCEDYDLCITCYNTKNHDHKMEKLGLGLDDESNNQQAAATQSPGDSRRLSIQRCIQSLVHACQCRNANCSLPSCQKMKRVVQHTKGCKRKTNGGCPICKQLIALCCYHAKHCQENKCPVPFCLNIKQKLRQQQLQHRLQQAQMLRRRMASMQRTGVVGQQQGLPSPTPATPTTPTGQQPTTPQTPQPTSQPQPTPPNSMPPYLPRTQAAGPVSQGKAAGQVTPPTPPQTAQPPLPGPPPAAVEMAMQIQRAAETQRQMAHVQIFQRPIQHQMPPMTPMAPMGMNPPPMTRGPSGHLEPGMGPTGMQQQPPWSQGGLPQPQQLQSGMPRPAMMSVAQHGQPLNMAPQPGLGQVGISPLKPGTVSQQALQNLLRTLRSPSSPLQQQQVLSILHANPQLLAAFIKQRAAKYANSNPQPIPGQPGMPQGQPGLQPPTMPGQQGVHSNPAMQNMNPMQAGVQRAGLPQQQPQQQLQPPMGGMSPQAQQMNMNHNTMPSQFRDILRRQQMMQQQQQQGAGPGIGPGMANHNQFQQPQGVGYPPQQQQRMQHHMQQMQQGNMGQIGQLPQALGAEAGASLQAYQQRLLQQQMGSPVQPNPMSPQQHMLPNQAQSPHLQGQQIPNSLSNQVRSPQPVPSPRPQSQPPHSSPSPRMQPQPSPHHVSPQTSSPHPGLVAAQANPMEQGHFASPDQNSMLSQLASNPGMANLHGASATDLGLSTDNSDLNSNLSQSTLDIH

Experiment [3] deals with T1, CREB-binding protein. Nature of the experiment: Binding affinity to CBP (unknown origin) assessed as change in melting temperature at 1 mM by differential scanning fluorimetric method. The method, boiled down: as §1
Target sequence in this assay (Q92793 2-2442 limits assumed): as the sequence (Q92793 2-2442 limits assumed) above
Experiment [4] deals with T1, CREB-binding protein. Nature of the experiment: Binding affinity to partial length human DNA-tagged CBP (R1081 to G1197 residues) expressed in bacterial expression system by qPCR analysis. Summed up: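 Competition-binding assay using DNA-tagged CBP bromodomain against an undisclosed proprietary ligand, with quantitative PCR read-out. KD was obtained by curve fitting of 12-point dose responses run in duplicate.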

For experiment [5], the target named is T1, CREB-binding protein. Kind of experiment: Inhibition of histone H4 tetraacetylated peptide binding to human CBP by Alphascreen assay. The method, boiled down:
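AlphaScreen competition with a tetra-acetylated 21-mer histone H4 peptide as the competitor for the CBP bromodomain. IC50 was obtained by curve fitting of 10-point dose responses.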

On to `O=c1[nH]c(=O)n([C@H]2C[C@H](O)[C@H](CO)O2)cc1F`, for which the residual activity on CREB-binding protein [1] was determined as 98%. Turning to `CC(=O)c1cn(C)c2ccccc12`, the residual activity on CREB-binding protein [1] stood at 31%. Further, the values for the ΔTm (in experiment [2]; at CREB-binding protein [3]) were 2.6 °C and 2.9 °C, respectively. Consider `Cc1nnsc1Sc1ccccn1`, for which the residual activity at CREB-binding protein [1] came out at 92%. The same measure, in the same setting: next, `CCn1cnc2ccc(C(=O)OC)cc21`: 79%; `O=C(O)[C@@H]1CS[C@H](c2ccc(F)cc2)N1`: 94%.

With `COc1cc(C(C)=O)ccc1N`, at CREB-binding protein [1], the residual activity was 37%. For the same compound, the ΔTm worked out at 2.6 °C in experiment [2] and 2.4 °C at CREB-binding protein [3]. For `COC(=O)c1ccc(C(C)=O)cc1`, at CREB-binding protein [1], the residual activity is 92%. The same measure, in the same setting: next, `COC(=O)N1CCC(C(=O)O)CC1`: 56%; `CC(=O)c1ccc(CC#N)s1`: 56%; `CC(=O)Nc1ccc(SCC#N)cc1`: 74%. `COC(=O)c1ccc2[nH]c(=O)oc2c1`: the residual activity at CREB-binding protein [1] came out at 34%. The thermal shift (ΔTm) in experiment [2] worked out at 1.4 °C; on CREB-binding protein [3] it was 2.3 °C. At CREB-binding protein [4], this compound gave a pKd of 4.07. This compound also gave a pIC50 at CREB-binding protein [5] of 3.34. Regarding `Cn1ncc2c1CCCC2=O`, the residual activity at CREB-binding protein [1] came to 100%. As for `CNC(=O)c1cc(Br)c[nH]1`, the residual activity on CREB-binding protein [1] was 0.1%. Besides, the ΔTm came out at 7 °C in experiment [2] and 7.3 °C at CREB-binding protein [3]. This compound also showed a negative-log Kd (pKd) on CREB-binding protein [4] of 5.40. On CREB-binding protein [5], this compound had a pIC50 of 4.40.

On to `CCc1nnc2cccc(Cl)n12`, for which the residual activity at CREB-binding protein [1] came out at 85%.

As for `CNC(=O)c1ccc(C(F)(F)F)nc1`, the residual activity at CREB-binding protein [1] is 96%. Turning to `COc1ccc(-c2c[nH]nc2N)cc1OC`, the residual activity at CREB-binding protein [1] turned out to be 48%. For the same compound, the thermal shift (ΔTm) was -1.3 °C in experiment [2] and -0.1 °C on CREB-binding protein [3]. Take `CC(=O)c1ccc(O)c2[nH]c(=O)ccc12`: at CREB-binding protein [1], the residual activity turned out to be 93%. Same read-out and setting: next, `Cc1nc2ccc(NS(C)(=O)=O)cc2o1`: 92%; `CS(=O)(=O)NCc1ccc2c(c1)OCO2`: 100%; `Cc1nnc2ccc(N3CCOCC3)nn12`: 102%.

The record behind these values is ChEMBL document CHEMBL4028826, “Virtual screen to NMR (VS2NMR): Discovery of fragment hits for the CBP bromodomain” (Bioorg Med Chem Lett, 2017).
